Source: ChEMBL document CHEMBL4393692, “Thiazolidinone/thiazole based hybrids - New class of antitrypanosomal agents” (Eur J Med Chem, 2019)
pIC50: −log10 of the molar value.

Experiments:
[1] = test system: Trypanosoma brucei gambiense; assay: Antitrypanosomal activity against bloodstream form of Trypanosoma brucei gambiense Feo reduction in parasite growth after 72 hrs by resazurin dye based fluorescence assay; type: functional, organism-based
How it was run: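 Bloodstream parasites cultured in HMI9 with 10% FCS at 37°C under 5% CO2. Log-phase cells harvested at 3000xg, plated at 10^5 cells/ml with dilutions from 10 down to 0.625 µg/ml (DMSO stocks) for 72 h. Resazurin added at 45 µM final, fluorescence read after a further 4 h. Inhibition vs DMSO control. IC50 from dose-response curve, mean ± SD of three independent experiments.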

[2] = Cytotoxicity against human AB943 cells assessed as reduction in cell viability after 5 days resazurin dye based fluorescence assay; details: 120 h
How it was run: (§1)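 Human primary fibroblasts grown in RPMI with 25 mM HEPES pH 7.3 and 10% FCS, 37°C, 5% CO2. After trypsinisation, seeded at 5000 cells/well and incubated 24 h. Then washed and exposed to two-fold drug dilutions, final DMSO below 1%, for 5 days. Resazurin added, fluorescence read (ex 530/em 590 nm) after 4 h. Growth inhibition vs DMSO control. SI = IC50 fibroblast / IC50 T. b. gambiense.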

[3] = Selectivity index, ratio of IC50 for human AB943 cells to IC50 of bloodstream form of Trypanosoma brucei gambiense Feo; type: toxicity; details: read-out: Ratio IC50; how it was run: as §1

SMILES | pIC50 [1] | pIC50 [2] | selectivity ratio [3]
CCc1nn2c(/C=N/NC(=S)Nc3ccc(O)cc3)c(-c3ccccc3)nc2s1 | 5.59 | – | –
CCc1nn2c(/C=N/N=C3/NC(=O)C(C)S3)c(-c3ccccc3)nc2s1 (stereo unspecified) | < 4.60 | – | –
CCc1nn2c(/C=N/N=C3/NC(=O)C(CCOC(C)=O)S3)c(-c3ccc(Br)cc3)nc2s1 (stereo unspecified) | 5.49 | – | –
CCc1nn2c(/C=N/N=c3/[nH]c(-c4ccc([N+](=O)[O-])cc4)cs3)c(-c3ccccc3)nc2s1 | 4.99 | – | –
CCOC(=O)c1s/c(=N\N=C\c2c(-c3ccccc3)nc3sc(CC)nn23)n(-c2ccc(O)cc2)c1C | 6.13 | 4.29 | 69
CCc1nn2c(C=O)c(-c3ccccc3)nc2s1 | < 4.40 | – | –
C=CCSc1nn2c(/C=N/N=C3/NC(=O)C(CC(=O)O)S3)c(-c3ccccc3)nc2s1 (stereo unspecified) | < 4.70 | – | –
CCc1nn2c(/C=N/NC(N)=S)c(-c3ccc(Br)cc3)nc2s1 | < 4.60 | – | –
C=CCSc1nn2c(/C=N/N=C3/NC(=O)C(C)S3)c(-c3ccccc3)nc2s1 (stereo unspecified) | 5.36 | – | –
CCc1nn2c(/C=N/NC(N)=S)c(-c3ccc([N+](=O)[O-])cc3)nc2s1 | < 4.60 | – | –
CCc1nn2c(/C=N/NC(=S)Nc3ccc(O)cc3)c(-c3ccc(Br)cc3)nc2s1 | 5.82 | – | –
CCc1nn2c(/C=N/N=C3/NC(=O)C(CC)S3)c(-c3ccc(Br)cc3)nc2s1 (stereo unspecified) | 4.86 | – | –
CCOC(=O)c1s/c(=N\N=C\c2c(-c3ccc([N+](=O)[O-])cc3)nc3sc(CC)nn23)n(-c2ccc(O)cc2)c1C | 6.19 | < 4.10 | > 130
CCc1nn2c(/C=N/N=c3\scc(-c4ccc([N+](=O)[O-])cc4)n3-c3ccc(O)cc3)c(-c3ccc([N+](=O)[O-])cc3)nc2s1 | 5.59 | – | –
C=CCSc1nn2c(C=O)c(-c3ccccc3)nc2s1 | 4.63 | – | –
C=CCSc1nn2c(/C=N/N=C3\SC(CC)C(=O)N3c3ccc(O)cc3)c(-c3ccccc3)nc2s1 (stereo unspecified) | 5.44 | < 4.05 | > 26
CCc1nn2c(/C=N/N=C3/NC(=O)C(CCOC(C)=O)S3)c(-c3ccc([N+](=O)[O-])cc3)nc2s1 (stereo unspecified) | 4.79 | – | –
C=CCSc1nn2c(/C=N/NC(N)=S)c(-c3ccccc3)nc2s1 | 5.21 | – | –
CCOC(=O)c1s/c(=N\N=C\c2c(-c3ccc(Br)cc3)nc3sc(CC)nn23)[nH]c1C | 5.13 | – | –
C=CCSc1nn2c(/C=N/N=C3\SC(C)C(=O)N3c3ccc(O)cc3)c(-c3ccccc3)nc2s1 (stereo unspecified) | < 4.70 | – | –
CCOC(=O)c1s/c(=N\N=C\c2c(-c3ccc(Br)cc3)nc3sc(CC)nn23)n(-c2ccc(O)cc2)c1C | 6.00 | – | –
CCc1nn2c(/C=N/N=C3\SC(CCOC(C)=O)C(=O)N3c3ccc(O)cc3)c(-c3ccc([N+](=O)[O-])cc3)nc2s1 (stereo unspecified) | 4.95 | – | –
C=CCSc1nn2c(/C=N/N=C3\SC(CCOC(C)=O)C(=O)N3c3ccc(O)cc3)c(-c3ccccc3)nc2s1 (stereo unspecified) | 6.00 | – | –
C=CCSc1nn2c(/C=N/N=C3/NC(=O)C(CCOC(C)=O)S3)c(-c3ccccc3)nc2s1 (stereo unspecified) | 5.24 | 4.72 | 3
CCOC(=O)CSc1nn2c(/C=N/N=C3/NC(=O)C(C)S3)c(-c3ccccc3)nc2s1 (stereo unspecified) | 5.41 | – | –
CCc1nn2c(/C=N/N=c3\scc(-c4ccc(Br)cc4)n3-c3ccc(O)cc3)c(-c3ccc([N+](=O)[O-])cc3)nc2s1 | 6.23 | – | –

SMILES | pIC50 [1] | pIC50 [2] | selectivity ratio [3]
CCc1nn2cc(-c3ccccc3)nc2s1 | < 4.40 | – | –
CCc1nn2c(/C=N/N=c3\scc(-c4ccccc4)n3-c3ccc(O)cc3)c(-c3ccccc3)nc2s1 | 5.52 | – | –
CCc1nn2c(/C=N/N=C3\SC(C)C(=O)N3c3ccc(O)cc3)c(-c3ccccc3)nc2s1 (stereo unspecified) | 5.32 | – | –
CCc1nn2c(/C=N/N=C3/NC(=O)C(C)S3)c(-c3ccc(Br)cc3)nc2s1 (stereo unspecified) | 5.02 | – | –
CCc1nn2c(/C=N/NC(=S)Nc3ccc(O)cc3)c(-c3ccc([N+](=O)[O-])cc3)nc2s1 | 4.83 | – | –
C=CCSc1nn2c(/C=N/N=C3\SCC(=O)N3c3ccc(O)cc3)c(-c3ccccc3)nc2s1 | < 4.70 | – | –
CCc1nn2c(/C=N/N=C3\SC(CC)C(=O)N3c3ccc(O)cc3)c(-c3ccccc3)nc2s1 (stereo unspecified) | < 4.70 | – | –
CCOC(=O)CSc1nn2c(/C=N/N=C3/NC(=O)C(CC)S3)c(-c3ccccc3)nc2s1 (stereo unspecified) | 5.04 | – | –
CCc1nn2c(/C=N/N=C3/NC(=O)C(CCOC(C)=O)S3)c(-c3ccccc3)nc2s1 (stereo unspecified) | 4.93 | – | –
CCc1nn2c(/C=N/N=C3/NC(=O)C(CC)S3)c(-c3ccc([N+](=O)[O-])cc3)nc2s1 (stereo unspecified) | < 4.70 | – | –
C=CCSc1nn2cc(-c3ccccc3)nc2s1 | 4.57 | – | –
C=CCSc1nn2c(/C=N/N=C3/NC(=O)CS3)c(-c3ccccc3)nc2s1 | 5.41 | – | –
CCOC(=O)c1s/c(=N\N=C\c2c(-c3ccc([N+](=O)[O-])cc3)nc3sc(CC)nn23)[nH]c1C | < 4.70 | – | –
CCc1nn2c(/C=N/N=C3\SCC(=O)N3c3ccc(O)cc3)c(-c3ccccc3)nc2s1 | 5.04 | – | –
CCOC(=O)CSc1nn2cc(-c3ccccc3)nc2s1 | < 4.52 | – | –
CCc1nn2c(/C=N/N=c3/[nH]c(-c4ccc([N+](=O)[O-])cc4)cs3)c(-c3ccc([N+](=O)[O-])cc3)nc2s1 | 5.36 | – | –
CCc1nn2c(/C=N/N=C3\SC(CCOC(C)=O)C(=O)N3c3ccc(O)cc3)c(-c3ccccc3)nc2s1 (stereo unspecified) | 5.57 | – | –
C=CCSc1nn2c(/C=N/NC(=S)Nc3ccc(O)cc3)c(-c3ccccc3)nc2s1 | < 4.30 | – | –
CCc1nn2c(/C=N/NC(N)=S)c(-c3ccccc3)nc2s1 | 4.68 | – | –
CCc1nn2c(/C=N/N=C3\SC(CC)C(=O)N3c3ccc(O)cc3)c(-c3ccc(Br)cc3)nc2s1 (stereo unspecified) | 5.82 | – | –
C=CCSc1nn2c(/C=N/N=C3/NC(=O)C(CC)S3)c(-c3ccccc3)nc2s1 (stereo unspecified) | 4.69 | – | –
CCc1nn2c(/C=N/N=C3\SC(C)C(=O)N3c3ccc(O)cc3)c(-c3ccc(Br)cc3)nc2s1 (stereo unspecified) | 5.82 | – | –
CCc1nn2c(/C=N/N=C3/NC(=O)CS3)c(-c3ccccc3)nc2s1 | 4.74 | – | –
CCOC(=O)c1s/c(=N\N=C\c2c(-c3ccccc3)nc3sc(CC)nn23)[nH]c1C | 5.57 | – | –
CCc1nn2c(/C=N/N=C3/NC(=O)C(CC)S3)c(-c3ccccc3)nc2s1 (stereo unspecified) | 5.43 | – | –

Further lines, with some results ahead:

pIC50 [1] | SMILES | pIC50 [2] | selectivity ratio [3]
5.87 | CC(=O)OCCC1S/C(=N\N=C\c2c(-c3ccc(Cl)cc3)[nH]c3ccccc23)NC1=O (stereo unspecified) | – | –
6.18 | CCOC(=O)c1s/c(=N\N=C\c2c(-c3ccc([N+](=O)[O-])cc3)[nH]c3ccccc23)n(-c2ccc(O)cc2)c1C | 4.08 | 127
5.83 | O=C1N/C(=N/N=C/c2c(-c3ccc(Cl)cc3)[nH]c3ccccc23)SC1CCO (stereo unspecified) | 5.05 | 7
6.85 | CCC1S/C(=N\N=C\c2c(-c3ccc([N+](=O)[O-])cc3)[nH]c3ccccc23)N(c2ccc(O)cc2)C1=O (stereo unspecified) | 5.07 | 60
5.82 | Clc1ccc(-c2[nH]c3ccccc3c2/C=N/Nc2nc(-c3ccc(Br)cc3)cs2)cc1 | – | –
5.82 | CCC1S/C(=N\N=C\c2c(-c3ccc(Br)cc3)[nH]c3ccccc23)NC1=O (stereo unspecified) | – | –
6.13 | CCOC(=O)c1sc(N/N=C/c2c(-c3ccc([N+](=O)[O-])cc3)[nH]c3ccccc23)nc1C | – | –
6.28 | CCOC(=O)c1sc(N/N=C/c2c(-c3ccc(Cl)cc3)[nH]c3ccccc23)nc1C | 4.69 | 39
6.64 | O=C1CS/C(=N\N=C\c2c(-c3ccccc3)[nH]c3ccccc23)N1 | 4.88 | 57
5.80 | CC(=O)OCCC1S/C(=N\N=C\c2c(-c3ccc(Cl)cc3)[nH]c3ccccc23)N(Cc2ccco2)C1=O (stereo unspecified) | – | –
5.22 | O=[N+]([O-])c1ccc(-c2[nH]c3ccccc3c2/C=N/Nc2nc(-c3ccccc3)cs2)cc1 | – | –
6.09 | O=C1CS/C(=N\N=C\c2c(-c3ccc(Cl)cc3)[nH]c3ccccc23)N1c1ccc(O)cc1 | < 4.00 | > 130
5.85 | O=C1C(CCO)S/C(=N\N=C\c2c(-c3ccc(Cl)cc3)[nH]c3ccccc23)N1Cc1ccco1 (stereo unspecified) | 5.21 | 4
5.87 | CC(=O)OCCC1S/C(=N\N=C\c2c(-c3ccc(Br)cc3)[nH]c3ccccc23)NC1=O (stereo unspecified) | – | –
5.85 | CCC1S/C(=N\N=C\c2c(-c3ccc(Cl)cc3)[nH]c3ccccc23)NC1=O (stereo unspecified) | – | –
5.21 | CCC1S/C(=N\N=C\c2c(-c3ccc([N+](=O)[O-])cc3)[nH]c3ccccc23)NC1=O (stereo unspecified) | – | –
6.29 | CCc1nn2c(/C=N/N=c3\scc(-c4ccc([N+](=O)[O-])cc4)n3-c3ccc(O)cc3)c(-c3ccc(Br)cc3)nc2s1 | < 4.15 | > 150
5.77 | CC1S/C(=N\N=C\c2c(-c3ccc(Cl)cc3)[nH]c3ccccc23)N(Cc2ccco2)C1=O (stereo unspecified) | – | –
5.93 | CC1S/C(=N\N=C\c2c(-c3ccc(Cl)cc3)[nH]c3ccccc23)N(c2ccc(O)cc2)C1=O (stereo unspecified) | – | –
5.14 | O=C1CS/C(=N\N=C\c2c(-c3ccc(Cl)cc3)[nH]c3ccccc23)N1Cc1ccco1 | – | –
5.82 | O=[N+]([O-])c1ccc(-c2[nH]c3ccccc3c2/C=N/N=c2\scc(-c3ccc([N+](=O)[O-])cc3)n2-c2ccc(O)cc2)cc1 | – | –
5.04 | CCc1nn2c(/C=N/N=c3/[nH]c(-c4ccc([N+](=O)[O-])cc4)cs3)c(-c3ccc(Br)cc3)nc2s1 | – | –
5.48 | O=C1N/C(=N/N=C/c2c(-c3ccc(Br)cc3)[nH]c3ccccc23)SC1CCO (stereo unspecified) | – | –
5.77 | CCC1S/C(=N\N=C\c2c(-c3ccc(Cl)cc3)[nH]c3ccccc23)N(Cc2ccco2)C1=O (stereo unspecified) | – | –
5.33 | CC1S/C(=N\N=C\c2c(-c3ccc([N+](=O)[O-])cc3)[nH]c3ccccc23)NC1=O (stereo unspecified) | – | –
5.87 | CC1S/C(=N\N=C\c2c(-c3ccc(Br)cc3)[nH]c3ccccc23)NC1=O (stereo unspecified) | – | –
